Results as given in ChEMBL document CHEMBL1221207, “Expanding the promiscuity of a natural-product glycosyltransferase by directed evolution” (Nat Chem Biol, 2007).
Residue numbers refer to the chain shown, from its start.

Columns and labels:
[1] = biological target: T1, Oleandomycin glycosyltransferase (Streptomyces antibioticus) (UniProt Q53685); assay: Activity of Streptomyces antibioticus wild-type OleD assessed as conversion rate of compound to produce glucoside 3 using NDP sugar UDP-6-deoxy-glucose after 3 hrs by HPLC
T1 sequence (whole entry): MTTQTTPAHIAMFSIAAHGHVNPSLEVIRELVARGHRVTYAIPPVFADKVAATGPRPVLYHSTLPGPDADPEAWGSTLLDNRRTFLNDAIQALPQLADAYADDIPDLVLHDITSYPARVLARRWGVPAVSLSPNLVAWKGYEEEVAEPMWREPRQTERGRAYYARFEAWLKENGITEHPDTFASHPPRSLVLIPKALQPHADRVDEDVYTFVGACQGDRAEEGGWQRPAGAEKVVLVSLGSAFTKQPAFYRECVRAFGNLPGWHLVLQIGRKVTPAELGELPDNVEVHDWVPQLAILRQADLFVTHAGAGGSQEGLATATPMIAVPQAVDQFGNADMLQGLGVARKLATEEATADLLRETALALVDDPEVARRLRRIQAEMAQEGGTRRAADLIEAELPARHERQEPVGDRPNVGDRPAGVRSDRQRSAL
Summary of the method: (§1)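 End-point donor-specificity assay with purified OleD enzyme. Percentage conversion was read after 3 h. Quenched reactions were run by reverse-phase C18 HPLC with a 10–90% CH3CN gradient in 0.1% formic acid/H2O over 20 min at 1 ml min–1, with detection at 254 nm. Products were identified by LC-MS, by comparison to standards where available, and by fluorescence.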

[2] = test system: T2, Oleandomycin glycosyltransferase (Streptomyces antibioticus), Q53685 [P67T,S132F,A242V]; assay: Activity of Streptomyces antibioticus OleD P67T/S132F/A242V mutant assessed as conversion rate of compound to produce glucoside 3 using NDP sugar donor UDP-6-thio-glucose after 3 hrs by HPLC; summary of the method: as §1
T2 sequence (whole entry): T1 sequence (whole entry) with P67T, S132F, A242V

[3] = test system: T3, Oleandomycin glycosyltransferase (Streptomyces antibioticus), Q53685 [P67T]; assay: Activity of Streptomyces antibioticus OleD P67T mutant assessed as conversion rate of compound to produce glucoside 3 using NDP sugar donor UDP-glucose after 3 hrs by HPLC; summary of the method: as §1
T3 sequence (whole entry): T1 sequence (whole entry) with P67T

[4] = test system: T4, Oleandomycin glycosyltransferase (Streptomyces antibioticus), Q53685 [A242V]; assay: Activity of Streptomyces antibioticus OleD A242V mutant assessed as conversion rate of compound to produce glucoside 3 using NDP sugar donor UDP-glucose after 3 hrs by HPLC; summary of the method: as §1
T4 sequence (whole entry): T1 sequence (whole entry) with A242V

[5] = test system: T2, Oleandomycin glycosyltransferase (Streptomyces antibioticus), Q53685 [P67T,S132F,A242V]; assay: Activity of Streptomyces antibioticus OleD P67T/S132F/A242V mutant assessed as conversion rate of compound to produce glucoside 3 using NDP sugar donor UDP-4-amino-6-deoxy-glucose after 3 hrs by HPLC; summary of the method: as §1
[6] = test system: T2, Oleandomycin glycosyltransferase (Streptomyces antibioticus), Q53685 [P67T,S132F,A242V]; assay: Activity of Streptomyces antibioticus OleD P67T/S132F/A242V mutant assessed as conversion rate of compound to produce glucoside 3 using NDP sugar UDP-6-azido-glucose after 3 hrs by HPLC; summary of the method: as §1
[7] = test system: T5, Oleandomycin glycosyltransferase (Streptomyces antibioticus), Q53685 [S132F]; assay: Activity of Streptomyces antibioticus OleD S132F mutant assessed as conversion rate of compound to produce glucoside 3 using NDP sugar donor UDP-xylose after 3 hrs by HPLC; summary of the method: as §1
T5 sequence (whole entry): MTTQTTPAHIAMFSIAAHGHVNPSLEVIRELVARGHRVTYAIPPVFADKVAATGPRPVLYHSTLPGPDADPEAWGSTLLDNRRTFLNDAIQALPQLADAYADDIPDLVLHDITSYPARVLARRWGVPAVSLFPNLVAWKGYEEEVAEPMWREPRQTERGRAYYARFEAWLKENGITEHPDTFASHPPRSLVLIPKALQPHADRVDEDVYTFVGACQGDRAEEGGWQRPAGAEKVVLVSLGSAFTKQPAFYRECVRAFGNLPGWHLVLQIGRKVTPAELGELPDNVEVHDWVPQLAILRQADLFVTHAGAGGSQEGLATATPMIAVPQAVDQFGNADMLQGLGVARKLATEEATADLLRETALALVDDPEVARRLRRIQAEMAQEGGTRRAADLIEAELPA

[8] = test system: T3, Oleandomycin glycosyltransferase (Streptomyces antibioticus), Q53685 [P67T]; assay: Activity of Streptomyces antibioticus OleD P67T mutant assessed as conversion rate of compound to produce glucoside 3 using NDP sugar donor UDP-6-deoxy-glucose after 3 hrs by HPLC; summary of the method: as §1
[9] = test system: T2, Oleandomycin glycosyltransferase (Streptomyces antibioticus), Q53685 [P67T,S132F,A242V]; assay: Activity of Streptomyces antibioticus OleD P67T/S132F/A242V mutant assessed as conversion rate of compound to produce glucoside 3 using NDP sugar UDP-glucose after 3 hrs by HPLC; summary of the method: as §1

`Cc1cc(=O)oc2cc(O)ccc12` showed an Activity [1] of 6%, an Activity [2] of 47% and an Activity [3] of 51%. It also gave an Activity [4] of 38%, an Activity [5] of 47% and an Activity [6] of 41%. The Activity [7] was 1.5%, the Activity [8] was 11% and the Activity [9] was 96.4%.
